Measured values published in ChEMBL document CHEMBL1138520, “Molecular and conformational determinants of pituitary adenylate cyclase-activating polypeptide (PACAP) for activation of the PAC1 receptor” (J Med Chem, 2009).
The source made the active and inactive calls. The calls are words filed in the database; no cut-off is given here.

How the values were obtained:
[1] = biological target: T1, Pituitary adenylate cyclase-activating polypeptide type I receptor (Homo sapiens, UniProt P41586); assay: Agonist activity at human recombinant PAC1 receptor expressed in CHO cells assessed as PACAP38-induced calcium mobilization at 1 uM by FLIPR assay; type: functional, cell-based
Target sequence in this assay (P41586 whole entry): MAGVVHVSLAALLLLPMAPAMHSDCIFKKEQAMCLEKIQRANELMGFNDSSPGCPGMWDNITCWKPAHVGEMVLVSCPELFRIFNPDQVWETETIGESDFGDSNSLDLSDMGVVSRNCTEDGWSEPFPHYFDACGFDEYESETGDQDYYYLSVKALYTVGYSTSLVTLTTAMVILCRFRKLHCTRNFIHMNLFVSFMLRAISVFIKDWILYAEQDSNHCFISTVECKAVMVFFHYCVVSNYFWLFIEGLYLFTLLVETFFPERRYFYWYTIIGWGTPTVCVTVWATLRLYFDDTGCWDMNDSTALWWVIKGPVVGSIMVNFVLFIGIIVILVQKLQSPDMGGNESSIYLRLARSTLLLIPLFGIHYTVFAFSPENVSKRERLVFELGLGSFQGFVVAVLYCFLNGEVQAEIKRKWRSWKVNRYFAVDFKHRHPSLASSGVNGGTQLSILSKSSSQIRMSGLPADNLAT

[2] = biological target: T1, Pituitary adenylate cyclase-activating polypeptide type I receptor; assay: Antagonist activity at human recombinant PAC1 receptor expressed in CHO cells assessed as reduction in PACAP38-induced calcium mobilization at 10 uM by FLIPR assay; type: functional, cell-based
In short: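 Fluo-4-loaded CHO cells stably expressing human PAC1 were exposed for 15 min to 10^-5 M peptide before reading. They were then challenged with 10^-6 M PACAP38, and the reduction in fluorescence calcium response was recorded (ex 480/em 525 nm, 150 s).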
Target sequence in this assay (P41586 21-468 limits assumed): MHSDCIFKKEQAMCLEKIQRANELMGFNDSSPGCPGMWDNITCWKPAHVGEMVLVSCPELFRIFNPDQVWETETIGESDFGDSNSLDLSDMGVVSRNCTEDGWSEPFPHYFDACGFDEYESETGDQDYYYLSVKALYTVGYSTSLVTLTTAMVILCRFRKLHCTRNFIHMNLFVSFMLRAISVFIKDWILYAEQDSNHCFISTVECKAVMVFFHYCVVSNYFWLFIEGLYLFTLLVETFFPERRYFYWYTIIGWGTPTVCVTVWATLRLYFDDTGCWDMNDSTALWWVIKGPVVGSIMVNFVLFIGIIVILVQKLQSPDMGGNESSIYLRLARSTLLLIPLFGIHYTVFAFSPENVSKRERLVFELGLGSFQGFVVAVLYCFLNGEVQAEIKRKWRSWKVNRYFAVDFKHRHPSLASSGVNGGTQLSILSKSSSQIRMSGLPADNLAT

[3] = biological target: T1, Pituitary adenylate cyclase-activating polypeptide type I receptor; assay: Displacement of [125I]Ac-PACAP27 from human recombinant PAC1 receptor expressed in CHO cells by gamma- counter; type: cell-based
Target sequence in this assay (P41586 whole entry): as the sequence (P41586 whole entry) above

[4] = biological target: T1, Pituitary adenylate cyclase-activating polypeptide type I receptor; assay: Agonist activity at human recombinant PAC1 receptor expressed in CHO cells assessed as PACAP38-induced calcium mobilization at 1 uM by FLIPR assay relative to PACAP38; type: functional, cell-based
Target sequence in this assay (P41586 21-468 limits assumed): as the sequence (P41586 21-468 limits assumed) above

[5] = biological target: T1, Pituitary adenylate cyclase-activating polypeptide type I receptor; assay: Antagonist activity at human recombinant PAC1 receptor expressed in CHO cells assessed as reduction in PACAP38-induced calcium mobilization by FLIPR assay; type: functional, cell-based; conditions: read-out: pA2 (converted)
In short: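 PAC1-CHO cells were loaded with fluo-4 and preincubated 15 min with antagonist at 0.1, 1 or 10 µM. PACAP38 concentration-response curves for calcium mobilization were then recorded. pA2 was estimated by Schild plot from concentration ratios; 4-10 independent assays in duplicate.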
Target sequence in this assay (P41586 whole entry): as the sequence (P41586 whole entry) above

| Compound | EC50 [1] | Activity [2] | IC50 [3] [nM] | Emax [4] | Kb [5] [nM] |
| --- | --- | --- | --- | --- | --- |
| CC[C@H](C)[C@H](NC(=O)CN(C)C(=O)[C@H](CC(=O)O)NC(=O)[C@H](CO)NC(=O)[C@@H](N)Cc1cnc[nH]1)C(=O)N[C@@H](Cc1ccccc1)C(=O)N[C@H](C(=O)N[C@@H](CC(=O)O)C(=O)N[C@@H](CO)C(=O)N[C@@H](Cc1ccc(O)cc1)C(=O)N[C@@H](CO)C(=O)N[C@@H](CCCNC(=N)N)C(=O)N[C@@H](Cc1ccc(O)cc1)C(=O)N[C@@H](CCCNC(=N)N)C(=O)N[C@@H](CCCCN)C(=O)N[C@@H](CCC(N)=O)C(=O)N[C@@H](CCSC)C(=O)N[C@@H](C)C(=O)N[C@H](C(=O)N[C@@H](CCCCN)C(=O)N[C@@H](CCCCN)C(=O)N[C@@H](Cc1ccc(O)cc1)C(=O)N[C@@H](CC(C)C)C(=O)N[C@@H](C)C(=O)N[C@@H](C)C(=O)N[C@H](C(=O)N[C@@H](CC(C)C)C(N)=O)C(C)C)C(C)C)[C@@H](C)O | Not Active | inactive | 308 | inactive | – |
| CC[C@H](C)[C@H](NC(=O)CN(C)C(=O)[C@H](CC(=O)O)NC(=O)[C@H](CO)NC(=O)[C@@H](N)Cc1cnc[nH]1)C(=O)N[C@@H](Cc1ccccc1)C(=O)N[C@H](C(=O)N[C@@H](CC(=O)O)C(=O)N[C@@H](CO)C(=O)N[C@@H](Cc1ccc(O)cc1)C(=O)N[C@@H](CO)C(=O)N[C@@H](CCCNC(=N)N)C(=O)N[C@@H](Cc1ccc(O)cc1)C(=O)N[C@@H](CCCNC(=N)N)C(=O)N[C@@H](CCCCN)C(=O)N[C@@H](CCC(N)=O)C(=O)N[C@@H](CCSC)C(=O)N[C@@H](C)C(=O)N[C@H](C(=O)N[C@@H](CCCCN)C(=O)N[C@@H](CCCCN)C(=O)N[C@@H](Cc1ccc(O)cc1)C(=O)N[C@@H](CC(C)C)C(=O)N[C@@H](C)C(=O)N[C@@H](C)C(=O)N[C@H](C(=O)N[C@@H](CC(C)C)C(=O)NCC(=O)N[C@@H](CCCCN)C(=O)N[C@@H](CCCNC(=N)N)C(=O)N[C@@H](Cc1ccc(O)cc1)C(=O)N[C@@H](CCCCN)C(=O)N[C@@H](CCC(N)=O)C(=O)N[C@@H](CCCNC(=N)N)C(=O)N[C@H](C(=O)N[C@@H](CCCCN)C(=O)N[C@@H](CC(N)=O)C(=O)N[C@@H](CCCCN)C(N)=O)C(C)C)C(C)C)C(C)C)[C@@H](C)O | Not Active | – | 97 | inactive | 4.07 |
| CC[C@H](C)[C@@H](C(=O)N[C@@H](Cc1ccccc1)C(=O)N[C@H](C(=O)N[C@@H](CC(=O)O)C(=O)N[C@@H](CO)C(=O)N[C@@H](Cc1ccc(O)cc1)C(=O)N[C@@H](CO)C(=O)N[C@@H](CCCNC(=N)N)C(=O)N[C@@H](Cc1ccc(O)cc1)C(=O)N[C@@H](CCCNC(=N)N)C(=O)N[C@@H](CCCCN)C(=O)N[C@@H](CCC(N)=O)C(=O)N[C@@H](CCSC)C(=O)N[C@@H](C)C(=O)N[C@H](C(=O)N[C@@H](CCCCN)C(=O)N[C@@H](CCCCN)C(=O)N[C@@H](Cc1ccc(O)cc1)C(=O)N[C@@H](CC(C)C)C(=O)N[C@@H](C)C(=O)N[C@@H](C)C(=O)N[C@H](C(=O)N[C@@H](CC(C)C)C(=O)NCC(=O)N[C@@H](CCCCN)C(=O)N[C@@H](CCCNC(=N)N)C(=O)N[C@@H](Cc1ccc(O)cc1)C(=O)N[C@@H](CCCCN)C(=O)N[C@@H](CCC(N)=O)C(=O)N[C@@H](CCCNC(=N)N)C(=O)N[C@H](C(=O)N[C@@H](CCCCN)C(=O)N[C@@H](CC(N)=O)C(=O)N[C@@H](CCCCN)C(N)=O)C(C)C)C(C)C)C(C)C)[C@@H](C)O)N(C)C(=O)CNC(=O)[C@H](CC(=O)O)NC(=O)[C@H](CO)NC(=O)[C@@H](N)Cc1cnc[nH]1 | Not Active | – | 158 | inactive | 52.5 |

Stronger by IC50 [3], values ahead:

| EC50 [1] | Activity [2] | IC50 [3] [nM] | Emax [4] | Kb [5] [nM] | Compound |
| --- | --- | --- | --- | --- | --- |
| Not Active | – | 76.3 | inactive | 35.5 | CC[C@H](C)[C@H](NC(=O)CNC(=O)[C@H](CC(=O)O)NC(=O)[C@H]1CCCN1C(=O)[C@@H](N)Cc1cnc[nH]1)C(=O)N[C@@H](Cc1ccccc1)C(=O)N[C@H](C(=O)N[C@@H](CC(=O)O)C(=O)N[C@@H](CO)C(=O)N[C@@H](Cc1ccc(O)cc1)C(=O)N[C@@H](CO)C(=O)N[C@@H](CCCNC(=N)N)C(=O)N[C@@H](Cc1ccc(O)cc1)C(=O)N[C@@H](CCCNC(=N)N)C(=O)N[C@@H](CCCCN)C(=O)N[C@@H](CCC(N)=O)C(=O)N[C@@H](CCSC)C(=O)N[C@@H](C)C(=O)N[C@H](C(=O)N[C@@H](CCCCN)C(=O)N[C@@H](CCCCN)C(=O)N[C@@H](Cc1ccc(O)cc1)C(=O)N[C@@H](CC(C)C)C(=O)N[C@@H](C)C(=O)N[C@@H](C)C(=O)N[C@H](C(=O)N[C@@H](CC(C)C)C(=O)NCC(=O)N[C@@H](CCCCN)C(=O)N[C@@H](CCCNC(=N)N)C(=O)N[C@@H](Cc1ccc(O)cc1)C(=O)N[C@@H](CCCCN)C(=O)N[C@@H](CCC(N)=O)C(=O)N[C@@H](CCCNC(=N)N)C(=O)N[C@H](C(=O)N[C@@H](CCCCN)C(=O)N[C@@H](CC(N)=O)C(=O)N[C@@H](CCCCN)C(N)=O)C(C)C)C(C)C)C(C)C)[C@@H](C)O |
| Not Active | – | 56.7 | inactive | 11 | CSCC[C@H](NC(=O)[C@H](CCC(N)=O)NC(=O)[C@H](CCCCN)NC(=O)[C@H](CCCNC(=N)N)NC(=O)[C@H](Cc1ccc(O)cc1)NC(=O)[C@H](CCCNC(=N)N)NC(=O)[C@H](CO)NC(=O)[C@H](Cc1ccc(O)cc1)NC(=O)[C@H](CO)NC(=O)[C@H](CC(=O)O)NC(=O)[C@@H](NC(=O)[C@@H](N)Cc1ccccc1)[C@@H](C)O)C(=O)N[C@@H](C)C(=O)N[C@H](C(=O)N[C@@H](CCCCN)C(=O)N[C@@H](CCCCN)C(=O)N[C@@H](Cc1ccc(O)cc1)C(=O)N[C@@H](CC(C)C)C(=O)N[C@@H](C)C(=O)N[C@@H](C)C(=O)N[C@H](C(=O)N[C@@H](CC(C)C)C(=O)NCC(=O)N[C@@H](CCCCN)C(=O)N[C@@H](CCCNC(=N)N)C(=O)N[C@@H](Cc1ccc(O)cc1)C(=O)N[C@@H](CCCCN)C(=O)N[C@@H](CCC(N)=O)C(=O)N[C@@H](CCCNC(=N)N)C(=O)N[C@H](C(=O)N[C@@H](CCCCN)C(=O)N[C@@H](CC(N)=O)C(=O)N[C@@H](CCCCN)C(N)=O)C(C)C)C(C)C)C(C)C |
